What was measured:
[1] = Therapeutic index, ratio of toxicity in ip dosed mouse allografted with mouse L1210 cells assessed as optimal dose required for maximum increase in life span to antitumor activity against mouse L1210 cells allografted in ip dosed mouse assessed as lowest dose required for 40% increase in life span; type: organism-based; conditions: in vivo, read-out: TI
Method in brief: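 Mice tumored ip with L1210 and treated ip on days 1-9 (QD1-9) with drug in 0.9% saline, using serial twofold dose dilutions. Survival gain over untreated controls was expressed as % ILS. Dose-response relationships came from five QD1-9 experiments. TI = optimal dose for maximum % ILS ÷ lowest dose giving 40% ILS.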

L1210 [2] = assay: Antitumor activity against mouse L1210 cells allografted in ip dosed mouse assessed as change in body weight at optimal dose administered qd on day 1 post tumor implantation measured on day 5 relative to control; type: functional
Method in brief: (§1)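 Mice bearing tumour cells implanted ip (intracerebrally in the IC-L1210 system) got compound in 0.9% saline ip on the stated schedule, or orally to nonfasting animals in the PO-L1210 system. Day-1 dosing, per day, or every 6 h counted from implantation. The value is the difference in average body weight change (g) on day 5 between the optimal-dose group (T) and controls (C).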

L1210 [3] = assay: Antitumor activity against mouse L1210 cells allografted in ip dosed mouse assessed as change in body weight at optimal dose administered qd on day 1, 5 and 9 post tumor implantation measured on day 5 relative to control; type: functional; method in brief: as §1
L1210 [4] = assay: Antitumor activity against mouse L1210 cells allografted in ip dosed mouse assessed as increase in life span at optimal dose administered qd on day 1, 5 and 9 post tumor implantation relative to control; type: functional
Method in brief: (§2)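 L1210 leukemia cells implanted ip in mice. Drug given ip in 0.9% saline: day 1 only (QD1); days 1, 5, 9 (Q4D); every 6 h on days 1, 5, 9 (Q4D(Q6H)); or days 1-9 (QD1-9). Dose-response run in twofold steps, dose in mg/kg per injection. % ILS versus untreated controls at the optimal dose. Toxicity taken as test minus control body-weight change on day 5.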

Mus musculus [5] = assay: Toxicity in po dosed mouse allografted with mouse L1210 cells assessed as dose required for optimal activity administered qd from day 1 to day 9 post tumor implantation; type: organism-based; conditions: in vivo
Method in brief: (§3)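 Tumour cells were implanted ip (intracerebrally for IC-L1210), with the compound given in 0.9% saline ip, or orally to nonfasting mice in PO-L1210. Dose–response series each halved the preceding dose, expressed as mg/kg per injection. Activity was read as % increase in life-span (% ILS) over untreated controls, and from this the minimum, optimal and maximum active doses were taken.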

L1210 [6] = assay: Antitumor activity against mouse L1210 cells allografted in ip dosed mouse assessed as dose required for maximal activity administered every 6 hrs on day 1, 5 and 9 post tumor implantation; type: functional; method in brief: as §3
L1210 [7] = assay: Antitumor activity against mouse L1210 cells allografted in ip dosed mouse assessed as dose required for minimal activity administered qd on day 1, 5 and 9 post tumor implantation; type: functional; conditions: 24 h, read-out: MED; method in brief: as §3
Mus musculus [8] = assay: Toxicity in ip dosed mouse allografted with mouse L1210 cells assessed as dose required for optimal activity administered qd from day 1 to day 9 post intracerebral tumor implantation; type: organism-based; conditions: in vivo; method in brief: as §3
[9] = Therapeutic index, ratio of toxicity in ip dosed mouse allografted with mouse L1210 cells assessed as highest dose required for 40% increase in life span to antitumor activity against mouse L1210 cells allografted in ip dosed mouse assessed as lowest dose required for 40% increase in life span; type: organism-based; conditions: in vivo, read-out: TI
Method in brief: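 L1210 cells implanted ip in mice. Drug in 0.9% saline given ip once daily on days 1-9 (QD1-9), dose-response with each dose half of the next higher. % ILS measured against untreated controls. Dose-response data were pooled from five QD1-9 experiments. TI = highest dose giving 40% ILS ÷ lowest dose giving 40% ILS.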

L1210 [10] = assay: Antitumor activity against mouse L1210 cells allografted in ip dosed mouse assessed as dose required for maximal activity administered qd from day 1 to day 9 post tumor implantation; type: functional; method in brief: as §3
Mus musculus [11] = assay: Toxicity in ip dosed mouse allografted with mouse L1210 cells assessed as dose required for optimal activity administered every 6 hrs on day 1, 5 and 9 post tumor implantation; type: organism-based; conditions: in vivo; method in brief: as §3
L1210 [12] = assay: Antitumor activity against mouse L1210 cells allografted in ip dosed mouse assessed as change in body weight at optimal dose administered qd from day 1 to day 9 post intracerebral tumor implantation measured on day 5 relative to control; type: functional; method in brief: as §1
L1210 [13] = assay: Antitumor activity against mouse L1210 cells allografted in po dosed mouse assessed as increase in life span at optimal dose administered qd from day 1 to day 9 post tumor implantation relative to control; type: functional
Method in brief: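 Mice bearing ip-implanted L1210 were dosed orally, nonfasting, with compound in 0.9% saline. Dose-response in twofold steps, mg/kg per dose. % ILS relative to untreated controls at the optimal dose. Weight change (test minus control) on day 5.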

L1210 [14] = assay: Antitumor activity against 5-azacytidine-resistant mouse L1210 cells allografted in ip dosed mouse assessed as increase in life span at optimal dose administered qd from day 1 to day 9 post tumor implantation relative to control; type: functional
Method in brief: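 An L1210 subline resistant to 5-azacytidine (L1210/AZA) was implanted ip in mice. Drug given ip in 0.9% saline, dose-response in twofold steps, dose in mg/kg per injection. % ILS over untreated control survival at the optimal dose. Test minus control body-weight change on day 5.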

L1210 [15] = assay: Antitumor activity against mouse L1210 cells allografted in ip dosed mouse assessed as dose required for minimal activity administered qd from day 1 to day 9 post intracerebral tumor implantation; type: functional; conditions: read-out: MED; method in brief: as §3
L1210 [16] = assay: Antitumor activity against mouse L1210 cells allografted in ip dosed mouse assessed as increase in life span at optimal dose administered qd on day 1 post tumor implantation relative to control; type: functional; method in brief: as §2
Mus musculus [17] = assay: Toxicity in ip dosed mouse allografted with mouse L1210 cells assessed as dose required for optimal activity administered qd from day 1 to day 9 post tumor implantation; type: organism-based; conditions: in vivo; method in brief: as §3
L1210 [18] = assay: Antitumor activity against mouse L1210 cells allografted in ip dosed mouse assessed as dose required for maximal activity administered qd on day 1 post tumor implantation; type: functional; method in brief: as §3
L1210 [19] = assay: Antitumor activity against mouse L1210 cells allografted in ip dosed mouse assessed as change in body weight at optimal dose administered every 6 hrs on day 1, 5 and 9 post tumor implantation measured on day 5 relative to control; type: functional; method in brief: as §1
L1210 [20] = assay: Antitumor activity against mouse L1210 cells allografted in ip dosed mouse assessed as change in body weight at optimal dose administered qd from day 1 to day 9 post tumor implantation measured on day 5 relative to control; type: functional; method in brief: as §1
L1210 [21] = assay: Antitumor activity against mouse L1210 cells allografted in ip dosed mouse assessed as dose required for minimal activity administered qd on day 1 post tumor implantation; type: functional; conditions: 24 h, read-out: MED; method in brief: as §3
L1210 [22] = assay: Antitumor activity against mouse L1210 cells allografted in ip dosed mouse assessed as dose required for maximal activity administered qd on day 1, 5 and 9 post tumor implantation; type: functional; method in brief: as §3
L1210 [23] = assay: Antitumor activity against mouse L1210 cells allografted in ip dosed mouse assessed as dose required for minimal activity administered every 6 hrs on day 1, 5 and 9 post tumor implantation; type: functional; conditions: read-out: MED; method in brief: as §3
L1210 [24] = assay: Antitumor activity against mouse L1210 cells allografted in po dosed mouse assessed as change in body weight at optimal dose administered qd from day 1 to day 9 post tumor implantation measured on day 5 relative to control; type: functional; method in brief: as §1
Mus musculus [25] = assay: Toxicity in ip dosed mouse allografted with mouse L1210 cells assessed as dose required for optimal activity administered qd on day 1 post tumor implantation; type: organism-based; conditions: in vivo; method in brief: as §3

Cl.NC1=NC(=O)N([C@@H]2O[C@H](CO)[C@@H](O)[C@H]2O)CN1
selectivity ratio [1]: 10 | Activity (L1210 [2]): -3.1 g | Activity (L1210 [3]): -4.3 g | ILS (L1210 [4]): 96% | Activity (Mus musculus [5]): 400 mg/kg | MAD (L1210 [6]): 150 mg/kg | minimal effective dose (L1210 [7]): 12.5 mg/kg | Activity (Mus musculus [8]): 100 mg/kg | selectivity ratio [9]: 40 | MAD (L1210 [10]): 200 mg/kg | Activity (Mus musculus [11]): 125 mg/kg | Activity (L1210 [12]): -1.9 g | ILS (L1210 [13]): 50% | ILS (L1210 [14]): 0% | minimal effective dose (L1210 [15]): 25 mg/kg | ILS (L1210 [16]): 34% | Activity (Mus musculus [17]): 100 mg/kg | MAD (L1210 [18]): 1600 mg/kg | Activity (L1210 [19]): -2.5 g | Activity (L1210 [20]): -3.9 g | minimal effective dose (L1210 [21]): 300 mg/kg | MAD (L1210 [22]): 600 mg/kg | minimal effective dose (L1210 [23]): 9.4 mg/kg | Activity (L1210 [24]): -4.4 g | Activity (Mus musculus [25]): 600 mg/kg

Nc1ncn([C@@H]2O[C@H](CO)[C@@H](O)[C@H]2O)c(=O)n1 [AZACITIDINE]
selectivity ratio [1]: 7.5 | Activity (L1210 [2]): -3.8 g | Activity (L1210 [3]): -1.5 g | ILS (L1210 [4]): 94% | Activity (Mus musculus [5]): 12.5 mg/kg | MAD (L1210 [6]): 5 mg/kg | minimal effective dose (L1210 [7]): 5 mg/kg | Activity (Mus musculus [8]): 0.75 mg/kg | selectivity ratio [9]: 14 | MAD (L1210 [10]): 3.13 mg/kg | Activity (Mus musculus [11]): 5 mg/kg | Activity (L1210 [12]): -0.5 g | ILS (L1210 [13]): 24% | ILS (L1210 [14]): 0% | minimal effective dose (L1210 [15]): 0.75 mg/kg | ILS (L1210 [16]): 73% | Activity (Mus musculus [17]): 3 mg/kg | MAD (L1210 [18]): 100 mg/kg | Activity (L1210 [19]): -1.5 g | Activity (L1210 [20]): -3 g | minimal effective dose (L1210 [21]): 12.5 mg/kg | MAD (L1210 [22]): 20 mg/kg | minimal effective dose (L1210 [23]): 1.25 mg/kg | Activity (L1210 [24]): -4.1 g | Activity (Mus musculus [25]): 50 mg/kg

Reference: ChEMBL document CHEMBL3272089, “Synthesis and antitumor activity of dihydro-5-azacytidine, a hydrolytically stable analogue of 5-azacytidine” (J Med Chem, 1977)
